High-throughput results as filed in PubChem.
Sampled rows, rich in hits. Any-hit rate of the full collection: about 2.8%.
UBC13 polyUb – human UBC13 polyubiquitination inhibition. 330,000 tested, 0.47% active. P61088. AID 485273. inhibition, % at 20 µM. UBC13 polyubiquitin chain formation, TR-FRET; in the data active = inhibition above about 45%, passing the limit was not always enough
Target sequence (P61088 whole entry, looked up): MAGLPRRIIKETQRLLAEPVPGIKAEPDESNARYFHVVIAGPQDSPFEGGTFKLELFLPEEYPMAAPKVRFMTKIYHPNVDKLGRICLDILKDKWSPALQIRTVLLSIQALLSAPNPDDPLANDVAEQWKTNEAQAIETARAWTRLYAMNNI
AI-2 QS modul – Vibrio harveyi AI-2 quorum sensing modulation. activity change, % at 7.5 µM. 300,000 tested, 0.4% active. Vibrio harveyi JMH597 AI-2 luminescence/OD600 ratio, 9 h; stronger effect = lower value; strain lacks LuxN and CqsS sensors; 0 = neutral-control median; in the data active = activity change below about -75%, passing the limit was not always enough;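 note: luminescence divided by OD600 gain over 9 h not by final OD600 alone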
T cruzi repl – T. cruzi replication inhibition. T. cruzi beta-gal in NIH3T3, luminescence, 90 h. inhibition, % (test concentration not listed). 300,000 tested, 1.4% active;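 active = mean inhibition across valid replicates above about 55%, limit read from the data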;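 note: signal also drops with host cell toxicity which is not excluded here; 0% = plate median of DMSO wells and 100% = zero luminescence signal; higher percent means less beta-gal luminescence so fewer parasites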
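Assay system: NIH/3T3 fibroblasts plus reporter T. cruzi. Amount: NIH/3T3 cells, 5,000 per well. Buffer or medium: DMEM, 2% fetal bovine serum. Doses: compound pinned at 50 nL/well, DMSO. Schedule: ≥90 h infection period, 3 h prior cell attachment. Signal: luminescent β-galactosidase signal after 60 min lysis. Read-out: parasite load inhibition, %.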
pCIP destab – compounds decreasing mouse p/CIP protein stability. F442A p/CIP-EGFP cells, EGFP fluorescence, 16 h. decrease of EGFP signal, % at 10 µM. 290,000 tested, 0.01% active;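 active = EGFP signal decrease of at least 30% at 10 µM or well 3 SD below plate mean, unless failing retest; inactive = the rest, including hits failing retest or dose response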
PP1 counter – PP1-alpha (human) inhibition in PP5 counter-screen; P62136; inhibition, % at 6.7 µM; 320,000 tested, 0.9% active; purified PP1alpha, OMFP fluorescence;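 active = inhibition above the mean inhibition of all tested compounds plus 3 SD, computed separately for each screening campaign, cut at about 15% in these data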
Numbers without * were called inactive; . = no result given.

SMILES | UBC13 polyUb | AI-2 QS modul | T cruzi repl | pCIP destab | PP1 counter
O=c1oc(-c2ccccc2Cl)nc2ccsc12 | -1 | -83* | -7 | -5 | -1
COc1ccc(CC(=O)NCC2CCCN(Cc3ccc(F)c(OC)c3)C2)cc1 (stereo unspecified) | 9 | 9 | 42 | 4 | -2
CN(C)c1ccc(O)c2c1CC1CC3[C@@H](N(C)C)C(=O)C(C(N)=O)=C(O)[C@]3(O)C(=O)C1=C2O (stereo partly specified) | 17 | -87* | -15 | 2 | 9
CCCC(=O)N1CCN(c2ccc(NC(=O)c3ccc([N+](=O)[O-])o3)cc2Cl)CC1 | . | 37 | 57* | -4 | .
CCN(Cc1ccccc1)S(=O)(=O)c1c[nH]c(C(=O)OC)c1 | 2 | 23 | 3 | 2 | -2
C=CCn1cc(/C=C/c2cc[n+](C)cc2)c2ccccc21 | -170 | -4 | 55* | -415 | 2
CCOc1ccc(C2(C)NC(=O)N(CCN(C)C)C2=O)cc1 (stereo unspecified) | 7 | 10 | -1 | 13 | -4
O=C1CN(C(=O)Cn2ncc(Cl)c(Cl)c2=O)c2ccccc2N1 | . | 25 | 75* | -22 | .
N#CCCN(C(=O)COC(=O)c1ccc(S(=O)(=O)N2CCCC2)cc1)c1cccc(Cl)c1 | -1 | . | . | . | -1
Cc1cc(N/N=C/c2ccccc2Cl)nc(NCc2ccccc2)n1 | -9 | 27 | 31 | 10 | 17*
CN(C)CCCN(C(=O)c1ccc(S(=O)(=O)N2CCc3ccccc3C2)cc1)c1nc2c(F)cc(F)cc2s1 | 24 | 23 | 50 | . | 0
CN(CC(=O)Nc1ccc(S(=O)(=O)N2CCCC2)cc1)Cc1ccc(Cl)cc1 | -4 | 11 | 57* | -3 | 5
COC(=O)c1ccccc1Nc1ccnc(Cl)n1 | 11 | 2 | -7 | . | -3
N#CC(Cc1ccccc1)(Cc1ccccc1)C(=O)NN | 4 | 5 | 3 | -2 | 1
CCCCc1nnc(NC(=O)Cc2ccc(S(=O)(=O)N3CCOCC3)s2)s1 | -13 | . | . | . | -1
C#CCOCCOCCOCCNc1nc(N2CCN(C(=O)[C@H](C)n3cc(CCCN=C(N)N)nn3)CC2)nc(N2CCN(C(=O)[C@H](CCCCN)n3cc(CCCC)nn3)CC2)n1 | . | . | . | 2 | .
Oc1ccc(Br)cc1/C=N/Nc1nc(N2CCCCC2)nc(N2CCOCC2)n1 | -11 | 6 | 74* | -13 | 2
O=C(NC(=S)NCc1cccnc1)c1cccc2ccccc12 | -2 | -11 | 63* | -2 | 5
Clc1ccc(C[n+]2cc(-c3ccccc3)n3c2CCCCC3)c(Cl)c1 | 15 | 25 | 55* | -9 | 0
O=C(CCc1nc2sc3c(c2c(=O)[nH]1)CCCC3)Nc1ccccc1Cl | 4 | 20 | -3 | . | 16*
CCCCCn1c(=O)[nH]c2cc(C(=O)NCCCN(C)Cc3ccccc3)ccc2c1=O | 23 | -5 | 58* | 2 | -4
CCOc1cc(-c2nc(-c3ccccc3)c(-c3cc([N+](=O)[O-])ccc3C)[nH]2)ccc1O | -3 | 28 | 57* | -22 | -1
CCN1CCN(c2ccc(S(=O)(=O)N3CCCCC3)cc2NC(=O)c2ccc([N+](=O)[O-])s2)CC1 | 0 | 7 | 55* | . | 0
Cc1ccc(S(=O)(=O)CC(=O)N(CCCN(C)C)c2nc3ccc(C)cc3s2)cc1 | 7 | 29 | 65* | . | -6
CC(C)N(CC(N)=O)C(=O)c1sc2cc(F)ccc2c1Cl | 6 | 7 | -5 | 1 | 0
SMILES | UBC13 polyUb | AI-2 QS modul | T cruzi repl | pCIP destab | PP1 counter
CCN(CC)S(=O)(=O)c1ccc(NC(=O)Cc2cccs2)cc1 | -8 | 7 | 0 | 9 | 0
CC(=O)N(Cc1cccnc1)c1cccc(-c2nc3ccccc3s2)c1 | -1 | 8 | 59* | -12 | -5
CCN(CC(O)CON=C1c2ccccc2-c2ccccc21)S(=O)(=O)c1ccc(Cl)cc1 (stereo unspecified) | -5 | 5 | 62* | 1 | 0
CC(=O)Nc1c(C)cc(OCC(=O)O)cc1C | -16 | 16 | 9 | 0 | -4
CC(C)N(Cc1ccccc1)C(=O)COC(=O)c1c(F)cccc1F | 4 | . | . | . | .
COc1ccccc1-n1nnnc1SCc1cc2c(cc1Br)OCO2 | 0 | 15 | 5 | -6 | 1
Cc1ccc(CN2CCN(/N=C/c3cc([N+](=O)[O-])ccc3Cl)CC2)cc1 | -3 | 32 | 27 | -16 | -3
Cc1ccc(C)c(S(=O)(=O)c2c(C)cc(C)nc2Cl)c1 | 4 | 20 | 54 | 1 | 1
